# According to publication PMC2606940 (The Journal of General Physiology, 2009):
# Residue numbers refer to the chain shown, from its start. Where two headings read alike, the source gives them in different places.
# Columns and labels:
# [1] = target: T1, CLC-0 E166C/E127Q/K519E mutant (Torpedo marmorata, UniProt P21564, C212S/E127Q/E166C/K519E); assay type: cell-based; conditions: read-out: Apparent affinity (K1/2)
# T1 sequence (P21564 1-805 E127Q/E166C/C212S/K519E): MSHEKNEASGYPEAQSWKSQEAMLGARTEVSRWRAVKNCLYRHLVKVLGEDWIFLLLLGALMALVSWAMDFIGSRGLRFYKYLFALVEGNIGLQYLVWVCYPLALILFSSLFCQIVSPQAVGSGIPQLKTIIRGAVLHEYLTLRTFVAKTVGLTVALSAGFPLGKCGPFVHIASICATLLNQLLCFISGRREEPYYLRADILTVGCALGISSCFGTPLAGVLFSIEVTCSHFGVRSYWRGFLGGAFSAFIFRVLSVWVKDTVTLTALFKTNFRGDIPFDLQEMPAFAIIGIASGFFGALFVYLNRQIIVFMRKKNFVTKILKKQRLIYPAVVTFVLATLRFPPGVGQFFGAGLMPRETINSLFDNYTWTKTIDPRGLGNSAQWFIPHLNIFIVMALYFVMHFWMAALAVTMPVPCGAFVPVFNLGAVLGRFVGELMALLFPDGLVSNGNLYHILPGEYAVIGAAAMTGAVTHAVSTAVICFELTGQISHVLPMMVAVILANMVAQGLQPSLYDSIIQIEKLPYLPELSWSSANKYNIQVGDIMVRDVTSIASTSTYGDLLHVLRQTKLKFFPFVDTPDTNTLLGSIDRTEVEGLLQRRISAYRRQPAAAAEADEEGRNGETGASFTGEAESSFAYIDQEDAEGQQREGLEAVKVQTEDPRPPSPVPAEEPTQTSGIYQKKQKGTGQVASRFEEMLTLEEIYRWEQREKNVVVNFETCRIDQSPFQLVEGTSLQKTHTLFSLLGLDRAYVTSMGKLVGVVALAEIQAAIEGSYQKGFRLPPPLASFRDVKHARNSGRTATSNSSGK
# How it was run: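 CLC-0 mutants in the C212S background were transfected into HEK293 cells with lipofectamine and recorded 1–3 d later as excised inside-out patches. Both sides held 130 mM NaCl, 5 mM MgCl2, 10 mM HEPES and 1 mM EGTA, pH 7.4. CPA was perfused continuously onto the cytoplasmic face. Steady-state current over the last 10 ms was normalized to bracketing blocker-free controls and fitted to a Langmuir function for K1/2. Values are mean ± SEM of ~4–6 patches.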
# CLC-0 E166A mutant = target: T2, CLC-0 E166A mutant (Torpedo marmorata, UniProt P21564, C212S/E166A); test: Single-channel recordings, channels expressed in Xenopus oocytes; assay type: cell-based; conditions: 0.1 mM CPA cytoplasmic side; −100 mV
# T2 sequence (P21564 1-805 E166A/C212S): T1 sequence (P21564 1-805 E127Q/E166C/C212S/K519E) with Q127E, C166A, E519K
# How it was run: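 Single channels were expressed in Xenopus oocytes from cRNA made from a pBluescript construct. Currents were recorded at −100 mV with cytoplasmic CPA at 100 μM, filtered at 200 Hz (four-pole Bessel) and digitized at 1 kHz. Average dwell time of nonconducting events was analysed from the single-channel traces.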
smiles,measurement,setting,value
"O=C(O)COc1ccc(Cl)cc1 [CPA, p-chlorophenoxy acetate]",IC50,[1]; −40 mV,586 ± 52 µM
same,IC50,[1]; −60 mV,327 ± 24 µM
same,IC50,[1]; −80 mV,198 ± 14 µM
same,IC50,[1]; −100 mV,123 ± 9 µM
same,IC50,[1]; −120 mV,87 ± 6 µM
same,IC50,[1]; −140 mV,62 ± 5 µM
same,IC50,[1]; −160 mV,44 ± 5 µM
same,averaged time of nonconducting (blocked) events,CLC-0 E166A mutant,~55 ms
